The values below come from ChEMBL document CHEMBL1177786, “Synthesis of novel beta-carbolines with efficient DNA-binding capacity and potent cytotoxicity” (Bioorg Med Chem Lett, 2010).

The subject of one test is OS-RC-2. The experiment in a line: Cytotoxicity against human OS-RC2 cells by MTT assay. Type of test: functional, cell-based. The procedure, abridged: (§1)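 MTT assay in human tumour lines. IC50 is the compound concentration giving a 50% drop in optical density relative to untreated cells. Values are means of three independent determinations.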
Another test relates to CWR22R. Briefly: Cytotoxicity against human 22Rv1 cells by MTT assay. Type of test: functional, cell-based. In outline:
as §1
In general terms: Tetrazolium assays rely on reduction of a dye to a coloured formazan, in cell work by metabolically active cells.

The subject of the next test is HepG2. The experiment in a line: Cytotoxicity against human HepG2 cells by MTT assay. Type of test: functional, cell-based. In outline: as §1
In the next test the test system is A-375. The experiment in a line: Cytotoxicity against human A375 cells by MTT assay. Type of test: functional, cell-based. In outline:
as §1

Another test has as its system 769-P. Briefly: Cytotoxicity against human 769-P cells by MTT assay. Type of test: functional, cell-based. The procedure, abridged: as §1
A further test concerns HT-29. The experiment in a line: Cytotoxicity against human HT-29 cells by MTT assay. Type of test: functional, cell-based. The procedure, abridged:
as §1

The next test concerns 786-0. The experiment in a line: Cytotoxicity against human 786-0 cells by MTT assay. Type of test: functional, cell-based. In outline: as §1
In test [1] the test system is Calf thymus DNA. The experiment in a line: Binding affinity to calf thymus DNA assessed as change in melting temperature at drug/DNA ratio 0.2 at pH 7.4. Type of test: nucleic-acid assay. The conditions noted are these: Bos taurus. In outline: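 Thermal denaturation of calf thymus DNA in PE buffer (1 mM Na₂HPO₄, 0.1 mM EDTA, pH 7.4), drug/DNA ratio 0.2; ΔTm taken as Tm of drug–DNA complex minus Tm of DNA alone.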

Test [2] in a line: Cytotoxicity against human BCG823 cells by MTT assay. Type of test: functional, cell-based. In outline:
as §1

Another test deals with KB. The experiment in a line: Cytotoxicity against human KB cells by MTT assay. Type of test: functional, cell-based. The procedure, abridged:
as §1

For the next test, the system named is MCF7. The experiment in a line: Cytotoxicity against human MCF7 cells by MTT assay. Type of test: functional, cell-based. The procedure, abridged:
as §1

The subject of test [3] is Calf thymus DNA. Briefly: Binding affinity to calf thymus DNA assessed as fluorescence quenching at 10 uM by spectrofluorimeter analysis. Type of test: nucleic-acid assay. The conditions noted are these: Bos taurus. In outline:
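Compound held fixed at […] in PE buffer (1 mM Na₂HPO₄, 0.1 mM EDTA, pH 7.4), titrated with CT-DNA. Fluorescence quenching recorded on a spectrofluorometer, excitation 372 nm.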

The subject of test [4] is Calf thymus DNA. Briefly: Binding affinity to calf thymus DNA at pH 7.4 by UV-vis spectroscopy. The note with it: Bos taurus. Type of test: nucleic-acid assay. In outline: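 UV absorption spectra recorded in PE buffer (1 mM Na₂HPO₄, 0.1 mM EDTA, pH 7.4) with CT-DNA increasing from 0.0 to 0.2 mM. Quartz cells with 10 mm path, room temperature.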

The source made the active and inactive calls. The calls are words filed in the database; no cut-off is given here. Where only a bound is given, the exact number is not on record here.

As a reminder, the IC50 is the concentration at which inhibition is half-maximal. A higher IC50 goes with weaker potency. For orientation: ΔTm means the shift of the melting midpoint relative to a reference. `CCN(CC)CCCNCc1cc2c(cn1)[nH]c1ccccc12`: the IC50 in the test on OS-RC-2 is 67.4 µM; in the test with CWR22R, above 100 µM; in the test on HepG2, 93.7 µM; with A-375 it was above 100 µM; with 769-P, 75.3 µM; with HT-29, above 100 µM. Further, the IC50 (in the test with 786-0; in test [2]; with KB; in the test with MCF7) was above 100 µM each time. Further, in the test on Calf thymus DNA [1], the ΔTm was determined as 12.6 °C. The outcome in the test with Calf thymus DNA [3] and in the test with Calf thymus DNA [4] was Active.

Take `CCN(CC)CCCNCc1cc2c3ccccc3n(CCCc3ccccc3)c2cn1`: the IC50 in the test with OS-RC-2 came out at 13.1 µM; in the test with CWR22R, 7.7 µM; in the test with HepG2, 3.8 µM; in the test with A-375 it was 8.9 µM; in the test on 769-P, 5.1 µM; in the test with HT-29, 2.6 µM. The half-inhibitory concentration (IC50) in the test on 786-0 came to 8.3 µM; in test [2], 7.4 µM; with KB, 4.8 µM; with MCF7, 13.8 µM. Further, in the test with Calf thymus DNA [1], the ΔTm was determined as 18.8 °C. The result in the test on Calf thymus DNA [3] and in the test on Calf thymus DNA [4] was Active.
